Here are results for 32 compounds from ChEMBL document CHEMBL1150169, “Fatty acid synthase inhibitors from plants: isolation, structure elucidation, and SAR studies” (J Nat Prod, 2002).

In one test the test system is Candida albicans. As to the kind of experiment: Antifungal activity against Candida albicans ATCC 90028. In kind it is functional, organism-based.
Test [1] can be described thus: Inhibition of Saccharomyces cerevisiae fatty acid synthase. The essentials:
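Yeast FAS semipurified by 50% ammonium sulfate precipitation of lysate (pH 6.6 phosphate, EDTA, DTT, protease inhibitors), dialyzed, and diluted to 250 mOD/min/mL. Samples preincubated with enzyme 30 min at room temperature, then mixed 1:1 with mix of 1 mM malonyl CoA and NADPH, 40 µM acetyl CoA, and 2 mM DTT. A340 read kinetically; rate over initial 2 min. IC50 from dose-response curves.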

Another test deals with Cryptococcus neoformans. The experiment in a line: Antifungal activity against Cryptococcus neoformans ATCC 90113. In kind it is functional, organism-based.

≈ marks a conversion by molar mass, not a printed value. Where only a bound is given, the exact number is not on record here.

One may read the IC50 as the point on the concentration scale where inhibition reaches its midpoint. A higher IC50 goes with lower potency. Turning to `Cc1c(-c2ccccc2)oc2c(C(=O)O)cccc2c1=O`, the IC50 (in the test with Candida albicans; in test [1]; in the test on Cryptococcus neoformans) was above 50 µg/mL throughout.

Regarding `COc1ccc(-c2cc(=O)c3c(O)cc(O)cc3o2)cc1-c1c(OC)cc(O)c2c(=O)cc(-c3ccc(O)cc3)oc12`, the IC50 in the test with Candida albicans is above 50 µg/mL; in test [1] it was 49 µg/mL (≈ 86.5 µM); in the test on Cryptococcus neoformans it was above 50 µg/mL.

`O=c1c(-c2ccc(O)cc2)coc2cc(O)c(O)cc12`: the values for the IC50 (in the test with Candida albicans; in test [1]; with Cryptococcus neoformans) were above 50 µg/mL, 50 µg/mL (≈ 185 µM) and above 50 µg/mL, respectively.

`O=c1cc(-c2ccc(Cl)cc2)oc2ccc(Br)cc12`: the IC50 (in the test on Candida albicans; in test [1]; in the test with Cryptococcus neoformans) was above 50 µg/mL each time.

In the case of `C=C(C)C(O)Cc1c(O)ccc(C(=O)/C=C/c2ccc(O)cc2)c1O` (stereo unspecified), the IC50 with Candida albicans came out at 20 µg/mL (≈ 58.8 µM); in test [1] it was 46 µg/mL (≈ 135 µM); in the test on Cryptococcus neoformans it was 50 µg/mL (≈ 147 µM).

Consider `CC1(C)CC[C@]2(C(=O)O)CC[C@]3(C)C(=CC[C@@H]4[C@@]5(C)C[C@@H](O)[C@H](O)[C@@](C)(COC(=O)c6cc(O)c(O)c(O)c6)[C@@H]5[C@H](O)C[C@]43C)[C@@H]2C1`, for which the IC50 (in the test on Candida albicans; in test [1]; with Cryptococcus neoformans) was above 50 µg/mL throughout.

`O=Cc1cc(-c2coc3cc(O)cc(O)c3c2=O)ccc1O`: the results for the IC50 (with Candida albicans; in test [1]; in the test with Cryptococcus neoformans) were above 50 µg/mL, 2.3 µg/mL (≈ 7.71 µM) and above 50 µg/mL, respectively.

Take `Cc1ccc2oc(-c3ccc(Cl)cc3)cc(=O)c2c1`: the IC50 (in the test with Candida albicans; in test [1]; with Cryptococcus neoformans) was above 50 µg/mL throughout.

With `O=c1cc(-c2ccc(Cl)cc2)oc2c(Br)cc(Br)cc12`, the IC50 (in the test with Candida albicans; in test [1]; with Cryptococcus neoformans) was above 50 µg/mL in each case.

For `O=c1cc(-c2ccccc2)oc2c(Br)cc(Br)cc12`, the IC50 (with Candida albicans; in test [1]; with Cryptococcus neoformans) was above 50 µg/mL each time.

`COc1cc2c(=O)oc3c(OC)c(O[C@@H]4O[C@H](CO)[C@@H](O)[C@H](O)[C@H]4O)cc4c(=O)oc(c1OC)c2c34`: the concentration for half-maximal inhibition (IC50) (in the test with Candida albicans; in test [1]; in the test on Cryptococcus neoformans) was above 50 µg/mL throughout.

For `O=C1c2c(O)cc(O)cc2OC(c2ccc(O)cc2O)C1O` (stereo unspecified), the IC50 (in the test with Candida albicans; in test [1]; with Cryptococcus neoformans) was above 50 µg/mL throughout.

Take `Cc1cc2oc(-c3ccccc3)cc(=O)c2cc1Cl`: the IC50 (in the test with Candida albicans; in test [1]; in the test with Cryptococcus neoformans) was above 50 µg/mL each time.

Regarding `COc1cc(O)c(C(=O)CCc2ccccc2)c(O)c1`, the IC50 (in the test with Candida albicans; in test [1]; in the test with Cryptococcus neoformans) was above 50 µg/mL in each case.

As for `O=C1c2c(O)cc(O)c(C3C(=O)c4c(O)cc(O)cc4OC3c3ccc(O)cc3)c2OC(c2ccc(O)c(O)c2)C1O` (stereo unspecified), the IC50 in the test with Candida albicans was above 50 µg/mL; in test [1], 23 µg/mL (≈ 40 µM); in the test on Cryptococcus neoformans it was above 50 µg/mL.

On to `C=C(C)C(O)Cc1cc(-c2coc3cc(O)cc(O)c3c2=O)ccc1O` (stereo unspecified), for which the IC50 (in the test with Candida albicans; in test [1]; in the test with Cryptococcus neoformans) was above 50 µg/mL in each case.

Take `O=C1c2c(O)cc(O)cc2OC(c2ccc(O)cc2)C1c1c(O)cc(O)c2c(=O)cc(-c3ccc(O)c(O)c3)oc12` (stereo unspecified): the IC50 was above 50 µg/mL in the test with Candida albicans, 30 µg/mL (≈ 53.9 µM) in test [1] and above 50 µg/mL in the test on Cryptococcus neoformans.

With `Oc1cc(O)c2c(c1)O[C@H](c1ccc(O)c(O)c1)[C@H](O)C2` [(-)-EPICATECHIN], the IC50 (in the test on Candida albicans; in test [1]; with Cryptococcus neoformans) was above 50 µg/mL throughout.

Regarding `CC1(C)C=Cc2c(cc3occ(-c4ccc(O)cc4)c(=O)c3c2O)O1` [ALPINUMISOFLAVONE], the IC50 (in the test with Candida albicans; in test [1]; with Cryptococcus neoformans) was above 50 µg/mL throughout.

For the compound `O=C1c2c(O)cc(O)cc2OC1(O)Cc1cc(O)c(O)c(O)c1` (stereo unspecified) [AMARANOL A], the IC50 (in the test on Candida albicans; in test [1]; in the test on Cryptococcus neoformans) was above 50 µg/mL throughout.

With `COc1c(O)cc(CC2(O)Oc3cc(O)cc(O)c3C2=O)cc1O` (stereo unspecified) [AMARONOL B], the IC50 (with Candida albicans; in test [1]; with Cryptococcus neoformans) was above 50 µg/mL throughout.

Consider `O=c1cc(-c2ccc(O)c(-c3c(O)cc(O)c4c(=O)cc(-c5ccc(O)cc5)oc34)c2)oc2cc(O)cc(O)c12` [AMENTOFLAVONE], for which the results for the IC50 (with Candida albicans; in test [1]; with Cryptococcus neoformans) were above 50 µg/mL, 7 µg/mL (≈ 13 µM) and above 50 µg/mL, respectively.

Regarding `O=c1cc(-c2ccc(O)cc2)oc2cc(O)cc(O)c12` [APIGENIN], the 50% inhibitory concentration (IC50) in the test on Candida albicans is above 50 µg/mL; in test [1] it was 37.5 µg/mL (≈ 139 µM); in the test with Cryptococcus neoformans, 20 µg/mL (≈ 74 µM).

Regarding `CC1(C)CC[C@]2(C(=O)O)CC[C@]3(C)C(=CC[C@@H]4[C@@]5(C)C[C@@H](O)[C@H](O)[C@@](C)(CO)[C@@H]5CC[C@]43C)[C@@H]2C1` [ARJUNOLIC ACID], the values for the IC50 (with Candida albicans; in test [1]; in the test with Cryptococcus neoformans) were above 50 µg/mL, 27.5 µg/mL (≈ 56.3 µM) and 20 µg/mL (≈ 40.9 µM), respectively.

As to `COc1cc(O)c(C(=O)CCc2ccc(O)cc2)c(O)c1` [ASEBOGENIN], the IC50 (in the test on Candida albicans; in test [1]; in the test on Cryptococcus neoformans) was above 50 µg/mL throughout.

`COc1cc2oc(-c3ccccc3)cc(=O)c2c(OC)c1OC` [BAICALEIN TRIMETHYL ETHER]: the IC50 (in the test with Candida albicans; in test [1]; with Cryptococcus neoformans) was above 50 µg/mL throughout.

Regarding `O=c1cc(-c2ccccc2)oc2cc(O)c(O)c(O)c12` [BAICALEIN], the figures for the IC50 (in the test with Candida albicans; in test [1]; in the test with Cryptococcus neoformans) were 6 µg/mL (≈ 22.2 µM), 25 µg/mL (≈ 92.5 µM) and above 50 µg/mL, respectively.

Take `O=C(O)[C@H]1O[C@@H](Oc2cc3oc(-c4ccccc4)cc(=O)c3c(O)c2O)[C@H](O)[C@@H](O)[C@@H]1O` [BAICALIN]: the IC50 (with Candida albicans; in test [1]; in the test with Cryptococcus neoformans) was above 50 µg/mL throughout.

In the case of `C=C(C)[C@@H]1CC[C@]2(C(=O)O)CC[C@]3(C)[C@H](CC[C@@H]4[C@@]5(C)CC[C@H](O)C(C)(C)[C@@H]5CC[C@]43C)[C@@H]12` [BETULINIC ACID], the half-inhibitory concentration (IC50) (in the test on Candida albicans; in test [1]; with Cryptococcus neoformans) was above 50 µg/mL each time.

In the case of `COc1ccc(-c2coc3cc(O)cc(O)c3c2=O)cc1` [BIOCHANIN], the half-inhibitory concentration (IC50) (in the test with Candida albicans; in test [1]; in the test on Cryptococcus neoformans) was above 50 µg/mL throughout.

For the compound `C/C=C/C/C=C/CCC(=O)[C@H]1O[C@H]1C(N)=O` [CERULENIN], the IC50 was determined as 0.4 µg/mL (≈ 1.79 µM) with Candida albicans, 0.15 µg/mL (≈ 0.672 µM) in test [1] and 0.15 µg/mL (≈ 0.672 µM) with Cryptococcus neoformans.

For the compound `O=C(O)C[C@@H]1C(=O)O[C@H]2[C@@H]3OC(=O)c4cc(O)c(O)c(O)c4-c4c(cc(O)c(O)c4O)C(=O)OC[C@H]2O[C@@H](OC(=O)c2cc(O)c(O)c(O)c2)[C@@H]3OC(=O)c2cc(O)c(O)c3c2[C@H]1[C@H](O)C(=O)O3` [CHEBULAGIC ACID], the IC50 (in the test on Candida albicans; in test [1]; with Cryptococcus neoformans) was above 50 µg/mL throughout.
